Data taken from PubChem BioAssay.
Records with an inconclusive call do not appear. Activity calls are given as the source filed them.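 Rule for the calls, unless noted: active = cell viability at or below a set limit in both duplicate runs, the limit being the all-compound median minus 4 SD (cut at about 23% in these data, passing the limit was not always enough); inconclusive = no clear call, values can overlap the other calls; inactive = the rest.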

What was measured:
[1] = OD615 S. cerevisiae growth inhibition, permissive medium, pilot counter-assay, permissive growth control for S. cerevisiae lifespan shortening project (AID 705;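 active = growth inhibition above 25% in both replicates, a cutoff set 3 SD above the mean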); conditions: OD615, 24 h, at 10 µM, hits give high values
In short: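 System – S. cerevisiae with engineered DeaD lifespan system · Buffer or medium – SC raffinose/galactose permissive medium · Schedule – cells pre-grown 4 h, then 24 h compound exposure, 30 °C humidified · Technique – culture turbidity as optical density at 615 nm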

[2] = Restrictive medium S. cerevisiae growth inhibition, OD615, pilot screen of yeast lifespan reduction project, restrictive growth control (AID 706;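 active = growth inhibition above a set limit, 3 SD over mean compound inhibition, in both replicates, cut at about 43% in these data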;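 note: modified DeaD lifespan yeast strain shifted to restrictive glucose medium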); conditions: OD615, 48 h, at 10 µM, hits give high values
In short: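 Material: engineered S. cerevisiae DeaD strain / Medium: glucose-based CSMM-D restrictive medium / Compound: single dose of 10 µM compound final, 0.25% DMSO / Timing: 4 h pre-incubation, 48 h exposure at 30 °C / Technique: OD615 absorbance reading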

[3] = viability gain of MRP-1-high H69AR cells under doxorubicin, pilot screen, MRP-1 activator project, CellTiter-Glo, duplicate (AID 807;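 active = viability increase at or above a cutoff of the median across tested compounds plus 3 SD, cut at about 8.5% in these data, passing the limit was not always enough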;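 note: compound pretreatment 18-22 h then 72 h combined with doxorubicin; 0% = doxorubicin alone and 100% = vehicle without doxorubicin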); conditions: H69AR viability with doxorubicin, CellTiter-Glo luminescence; at 10 µM; hits give high values
[4] = growth suppression of beta-catenin knockout HCT116, pilot screen, human colon tumor cells (AID 823); conditions: CellTiter-Glo, 60 h, at 10 µM, hits give low values;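 note: 0% = wells killed by 20 µM Hyamine and 100% = untreated DMSO cell wells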
[5] = inhibitors of the yeast RAM network, pilot screen, dse1pr::URA3 reporter, 5-FOA selection (AID 869;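 active = inhibition over a set limit, the all-compound mean plus 3 SD, in both replicate runs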;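 note: 0% = DMSO wells with no growth and 100% = 10 µM 1-NA-PP1 with full growth; RAM network block rescues cells from 5-FOA so hits raise OD615 growth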); conditions: S. cerevisiae dse1pr::URA3 5-FOA growth, OD615, 2 d; at 10 µM; hits give high values; strain carries analog-sensitive mutant Cbk1 kinase
[6] = RAM signaling pathway blockade in yeast – S. cerevisiae, Pdr1DBD-CYC8 efflux-inhibited sensitized strain, primary screen (AID 1298;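 active = RAM network inhibition above 8.4% in each of two replicates, 3 SD over the compound average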;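 note: 0% = DMSO untreated cells without growth and 100% = 10 µM 1-NA-PP1 full growth; higher means more yeast growth rescued from 5-FOA killing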); conditions: S. cerevisiae cbk1-as DSE1-URA3 strain, 5-FOA growth OD615, 2 d; at 50 µM; hits give high values

SMILES	growth inhibition [1]	growth inhibition [2]	viability increase [3]	viability [4]	inhibition [5]	RAM network inhibition [6]
COc1ccccc1N1CCN(C2=CC(=O)CCC2)CC1	-17.3% (inactive)	-12.2% (inactive)	-1.22% (inactive)	100% (inactive)	0.81% (inactive)	2.91% (inactive)
COCc1cc(=O)n2c(-c3ccccc3OC)n[nH]c2n1	-14% (inactive)	4.39% (inactive)	-3.36% (inactive)	92.7% (inactive)	2.2% (inactive)	9.13% (inactive)
CCOc1cccc2c1OC1(C)CC2NC(=O)N1c1cccc(Cl)c1 (stereo not drawn)	-12% (inactive)	5.29% (inactive)	-1.53% (inactive)	99.2% (inactive)	-0.045% (inactive)	5.25% (inactive)
COc1ccccc1N1CCN(CC(=O)Nc2cc(C)nn2-c2nc(C)cc(C)n2)CC1	-5.77% (inactive)	-18.8% (inactive)	-7.06% (inactive)	19.6% (active)	1.77% (inactive)	6.51% (inactive)
C=CCn1c(CCNC(=O)C(C)(C)C)nc2ccccc21	-10.5% (inactive)	3.93% (inactive)	-1.82% (inactive)	103% (inactive)	1.94% (inactive)	3.12% (inactive)
Cc1cc(NC(=O)Cn2c(=O)n(Cc3ccccc3)c(=O)c3ccccc32)no1	-5.91% (inactive)	-24.7% (inactive)	-5.98% (inactive)	51.5% (inactive)	1.32% (inactive)	6.47% (inactive)
CSc1nc(N(CCO)CCO)c2sc3nc(-c4ccco4)c4c(c3c2n1)CCC4	-1.82% (inactive)	8.15% (inactive)	-4.84% (inactive)	93.9% (inactive)	2.71% (inactive)	8.3% (inactive)
CNC(=O)C1C2C=CC3(O2)C1C(=O)N(CCOC)C3C(=O)NCc1ccc(OC)cc1 (stereo not drawn)	-11% (inactive)	0.24% (inactive)	-1.22% (inactive)	96% (inactive)	1.67% (inactive)	2.29% (inactive)
Cc1ccc(OCCCC(=O)Nc2nncs2)cc1	-9.25% (inactive)	-13.4% (inactive)	0.75% (inactive)	105% (inactive)	1.92% (inactive)	1.98% (inactive)
CCN(CC)c1ccc(NC(=O)c2ccc(NC(=O)C3CCCO3)cc2)c(C)c1 (stereo not drawn)	-6.83% (inactive)	3.42% (inactive)	1.38% (inactive)	94.8% (inactive)	0.965% (inactive)	6.65% (inactive)
OCCN1CCN(c2ncnc3c2sc2nc(N4CCOCC4)c4c(c23)CCC4)CC1	-16.4% (inactive)	-3.42% (inactive)	-7.68% (inactive)	55.3% (inactive)	1.13% (inactive)	2.39% (inactive)
COC(=O)c1cc(=O)n(Cc2ccco2)c(=Nc2ccc(F)c(Cl)c2)s1	-17.1% (inactive)	-11.1% (inactive)	-8.24% (inactive)	9.25% (active)	2.19% (inactive)	10.1% (inactive)
O=C(Cn1nnc(-c2ccccc2NC(=O)c2ccccc2F)n1)NCc1ccco1	-7.91% (inactive)	-7.09% (inactive)	-6.92% (inactive)	73.9% (inactive)	1.39% (inactive)	4.52% (inactive)
C=CCn1c(=O)[nH]c2cc(C(=O)N3CCN(c4cccc(Cl)c4)CC3)ccc2c1=O	-16.5% (inactive)	-12.3% (inactive)	-6.95% (inactive)	79.3% (inactive)	3.33% (inactive)	3.07% (inactive)
CCOCCCNC(=O)C1CCC(CNS(=O)(=O)c2ccc(F)cc2)CC1 (stereo not drawn)	-7.63% (inactive)	6.36% (inactive)	-2.28% (inactive)	95.5% (inactive)	1.19% (inactive)	7.28% (inactive)
O=c1[nH]c2ccc(S(=O)(=O)NCc3ccccn3)cc2s1	-13.7% (inactive)	2.04% (inactive)	-1.44% (inactive)	95.8% (inactive)	1.35% (inactive)	6.28% (inactive)
Cc1nn(CC(=O)Nc2cccnc2N2CCOCC2)c(=O)c2ccccc12	-23.7% (inactive)	1.05% (inactive)	-2.18% (inactive)	95% (inactive)	1.22% (inactive)	1.71% (inactive)
CCOc1ccccc1NC(=O)CSc1nnc(-c2cnccn2)n1C	-24.8% (inactive)	-1.53% (inactive)	-3.17% (inactive)	91.8% (inactive)	3.12% (inactive)	5.04% (inactive)
CCC1CCCCN1C(=O)CSc1nc2c([nH]c3ccccc32)c(=O)n1C (stereo not drawn)	-5.5% (inactive)	-4.4% (inactive)	-8.15% (inactive)	55.7% (inactive)	1.36% (inactive)	3.27% (inactive)
CCC(=O)NC(C)c1nc2ccccc2n1C (stereo not drawn)	-9.66% (inactive)	-2.13% (inactive)	-1.61% (inactive)	102% (inactive)	1.37% (inactive)	7.64% (inactive)
CCN(CC)C(=O)CSc1nnc(-c2ccccc2)n1N	3.57% (inactive)	-0.035% (inactive)	-2.74% (inactive)	93.3% (inactive)	0.76% (inactive)	-0.62% (inactive)
COc1ccc(NS(=O)(=O)c2cccc(-c3nnc4n3CCCCC4)c2)cc1	-9.52% (inactive)	10.2% (inactive)	-3.38% (inactive)	92.6% (inactive)	1.11% (inactive)	1.97% (inactive)

SMILES	growth inhibition [1]	growth inhibition [2]	viability increase [3]	viability [4]	inhibition [5]	RAM network inhibition [6]
NC(=O)C1CCN(C(=O)CCCCCn2c(=O)[nH]c3ccsc3c2=O)CC1	-14% (inactive)	-8.6% (inactive)	-3.22% (inactive)	96.4% (inactive)	0.97% (inactive)	3.54% (inactive)
COc1ccc(NC(=O)c2cncc(Br)c2)c(S(=O)(=O)N2CCOCC2)c1	-1.69% (inactive)	7.98% (inactive)	-5.06% (inactive)	98.3% (inactive)	2.21% (inactive)	4.58% (inactive)
Cc1c(C(=O)Nc2ccncc2)sc2nc(-c3ccc(F)cc3)cn12	-5.44% (inactive)	11.7% (inactive)	-6.8% (inactive)	42.3% (inactive)	1.96% (inactive)	8.43% (inactive)
CSc1nc(SCC(=O)NCc2ccco2)c2c3c(sc2n1)COC(C)(C)C3	-11.7% (inactive)	-6.08% (inactive)	-8.04% (inactive)	33.9% (inactive)	2.8% (inactive)	7.62% (inactive)
COC(=O)c1cn(NC(=O)C2CCCCC2)c(=O)c2ccccc12	13.2% (inactive)	6.18% (inactive)	-1.25% (inactive)	94.3% (inactive)	-0.16% (inactive)	5.38% (inactive)
Cc1ccc(Cl)cc1N1CCN(S(=O)(=O)c2cccc(S(=O)(=O)N3CCCC3)c2)CC1	-4.5% (inactive)	12% (inactive)	0.04% (inactive)	83.5% (inactive)	2.14% (inactive)	6.44% (inactive)
O=C(c1ccccn1)N1CCN(c2ccc(C(F)(F)F)cn2)CC1	-20.7% (inactive)	-2.59% (inactive)	0.37% (inactive)	96.5% (inactive)	1.64% (inactive)	3.84% (inactive)
Cc1cc(Nc2nc3c(c(=O)n(C)c(=O)n3C)n2C)n(-c2ccc(Cl)cc2)n1	9.41% (inactive)	3.67% (inactive)	-3.74% (inactive)	92.7% (inactive)	3.25% (inactive)	3.85% (inactive)
Cc1cc(C)n(-c2nnc(C)n2/N=C/c2ccccc2OCc2ccccc2Cl)n1	-4.54% (inactive)	-6.33% (inactive)	-5.89% (inactive)	22.2% (active)	1.27% (inactive)	-2.2% (inactive)
Cc1nc2c3c4c(sc3n3c(SCC(=O)NCc5ccco5)nnc3n2n1)COC(C)(C)C4	-15.2% (inactive)	3.31% (inactive)	-6.89% (inactive)	88.7% (inactive)	1.85% (inactive)	5.05% (inactive)
CCOC(=O)N1CCC(NC(=O)C(NC(=O)C2CCCCC2)C(C)C)CC1 (stereo not drawn)	-6.95% (inactive)	-2.83% (inactive)	-1.25% (inactive)	93% (inactive)	2% (inactive)	6.39% (inactive)
Cc1cc(C)nc(NS(=O)(=O)c2ccc(NC(=O)c3cccs3)cc2)n1	-11.4% (inactive)	-2.39% (inactive)	-2.29% (inactive)	97.7% (inactive)	0.89% (inactive)	0.21% (inactive)
O=C(NCc1cccs1)C1CCCN(S(=O)(=O)c2ccc3c(c2)OCO3)C1 (stereo not drawn)	-20.3% (inactive)	-1.21% (inactive)	-3.16% (inactive)	90.8% (inactive)	1.46% (inactive)	3.17% (inactive)
CN(C)/C=N/c1c(C#N)cnn1-c1nc2ccccc2s1	-9.66% (inactive)	6.79% (inactive)	-3.38% (inactive)	102% (inactive)	1.28% (inactive)	4.53% (inactive)
COc1ccccc1-c1nc(NC(C)=O)n[nH]1	-12.1% (inactive)	-8.54% (inactive)	-4.21% (inactive)	92.1% (inactive)	3.42% (inactive)	5.35% (inactive)
CCCC(=O)Nc1cc(C)c(NC(=O)Cc2ccccc2)cn1	2.84% (inactive)	6.81% (inactive)	-1.76% (inactive)	98.2% (inactive)	0.135% (inactive)	2.84% (inactive)
Cc1ccc2c(c1)c(C)c(C)n2CC(O)Cn1nnc2ccccc21 (stereo not drawn)	-9.66% (inactive)	-5.1% (inactive)	-5.06% (inactive)	82.3% (inactive)	0.335% (inactive)	2.28% (inactive)
Cc1cc2cc(CN(Cc3ccc4c(c3)OCO4)C(=O)c3cnccn3)c3nnnn3c2cc1C	-6.95% (inactive)	6.71% (inactive)	-5.49% (inactive)	87.2% (inactive)	2.06% (inactive)	5.81% (inactive)
CCN(CC)CCOc1c(Br)ccc2c1sc1nc3n(c(=O)c12)CCC3	-1.77% (inactive)	6.08% (inactive)	-5.02% (inactive)	30.4% (inactive)	0.405% (inactive)	5.14% (inactive)
CCCn1cc(S(=O)(=O)CC(=O)Nc2ccc(OCC)cc2)c2ccccc21	1.42% (inactive)	3.91% (inactive)	-4.37% (inactive)	84.7% (inactive)	1.41% (inactive)	6.49% (inactive)
CC(C)OCCCNC(=O)c1ccc(NC(=O)C2CCCO2)cc1 (stereo not drawn)	-12.9% (inactive)	-8.97% (inactive)	-1.08% (inactive)	99.9% (inactive)	1.57% (inactive)	1.15% (inactive)
